Test results from ChEMBL document CHEMBL3259629, “Discovery and optimization of piperidyl-1,2,3-triazole ureas as potent, selective, and in vivo-active inhibitors of α/β-hydrolase domain containing 6 (ABHD6)” (J Med Chem, 2013).

Tests used:
[1] = target: T1, Diacylglycerol lipase-beta (Mus musculus) (UniProt Q91WC9); assay: Inhibition of FP-rhodamine-labelled recombinant mouse DAGLbeta expressed in HEK293T cells at 1 uM preincubated for 30 mins followed by FP-rhodamine labelling measured after 30 mins by gel-based competitive ABPP assay; assay type: cell-based; details: HEK-293T
T1 sequence (whole entry): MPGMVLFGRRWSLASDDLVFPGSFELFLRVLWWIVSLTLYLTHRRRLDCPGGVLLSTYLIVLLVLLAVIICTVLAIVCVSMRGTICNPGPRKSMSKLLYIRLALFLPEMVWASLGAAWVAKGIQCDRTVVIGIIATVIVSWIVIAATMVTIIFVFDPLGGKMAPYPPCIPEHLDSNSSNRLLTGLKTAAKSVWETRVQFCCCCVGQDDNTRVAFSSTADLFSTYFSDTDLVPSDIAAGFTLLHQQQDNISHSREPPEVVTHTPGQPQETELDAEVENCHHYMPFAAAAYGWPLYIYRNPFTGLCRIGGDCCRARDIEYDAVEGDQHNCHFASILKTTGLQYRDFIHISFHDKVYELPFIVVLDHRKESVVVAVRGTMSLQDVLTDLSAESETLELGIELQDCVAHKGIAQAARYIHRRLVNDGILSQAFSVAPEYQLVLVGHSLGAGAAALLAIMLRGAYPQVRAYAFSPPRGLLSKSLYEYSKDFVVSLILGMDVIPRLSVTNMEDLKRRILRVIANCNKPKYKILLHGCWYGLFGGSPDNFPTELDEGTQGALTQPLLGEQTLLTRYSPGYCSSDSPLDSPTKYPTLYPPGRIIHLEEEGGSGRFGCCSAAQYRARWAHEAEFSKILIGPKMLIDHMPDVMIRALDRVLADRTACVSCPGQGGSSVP
Summary of the method: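 Mouse DAGLβ transiently overexpressed in HEK293T. Lysate diluted to 0.3 mg/mL in 50 mM HEPES pH 7.2, 100 mM NaCl, 5 mM CaCl₂, 0.1% Triton X-100, 10% DMSO. Compound preincubated 30 min at 37 °C, then 1 μM probe for 30 min at 37 °C, SDS-PAGE and in-gel fluorescence.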

[2] = target: T2, Protein phosphatase methylesterase 1 (Mus musculus) (UniProt Q8BVQ5); details: Neuro2a, 3 nM
T2 sequence (whole entry): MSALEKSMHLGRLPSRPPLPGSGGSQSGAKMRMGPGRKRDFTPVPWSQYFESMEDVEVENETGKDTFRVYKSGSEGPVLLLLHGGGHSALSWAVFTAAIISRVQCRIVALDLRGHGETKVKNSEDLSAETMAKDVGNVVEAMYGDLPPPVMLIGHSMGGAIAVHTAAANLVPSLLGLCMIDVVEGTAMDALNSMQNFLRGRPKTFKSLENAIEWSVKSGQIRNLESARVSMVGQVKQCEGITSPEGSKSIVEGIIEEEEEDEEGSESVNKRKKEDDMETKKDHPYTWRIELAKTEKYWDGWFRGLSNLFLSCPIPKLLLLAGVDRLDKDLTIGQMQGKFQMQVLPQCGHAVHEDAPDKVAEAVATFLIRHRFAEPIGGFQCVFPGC

[3] = target: T3, Acyl-coenzyme A thioesterase 1 (Mus musculus) (UniProt O55137); details: Neuro2a, 3 nM
T3 sequence (whole entry): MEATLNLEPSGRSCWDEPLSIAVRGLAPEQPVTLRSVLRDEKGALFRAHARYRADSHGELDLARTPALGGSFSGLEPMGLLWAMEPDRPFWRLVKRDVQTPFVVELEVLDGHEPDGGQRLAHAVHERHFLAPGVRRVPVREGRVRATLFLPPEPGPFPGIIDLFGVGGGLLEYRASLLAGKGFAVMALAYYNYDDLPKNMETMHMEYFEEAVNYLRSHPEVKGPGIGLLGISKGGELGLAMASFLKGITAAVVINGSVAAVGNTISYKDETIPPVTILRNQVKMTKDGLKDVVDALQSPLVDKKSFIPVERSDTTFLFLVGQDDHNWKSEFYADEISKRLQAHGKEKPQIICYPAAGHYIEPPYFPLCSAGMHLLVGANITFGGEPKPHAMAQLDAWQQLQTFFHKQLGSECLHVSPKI

[4] = target: T4, Lysosomal Pro-X carboxypeptidase (Mus musculus) (UniProt Q7TMR0); details: Neuro2a, 3 nM
T4 sequence (whole entry): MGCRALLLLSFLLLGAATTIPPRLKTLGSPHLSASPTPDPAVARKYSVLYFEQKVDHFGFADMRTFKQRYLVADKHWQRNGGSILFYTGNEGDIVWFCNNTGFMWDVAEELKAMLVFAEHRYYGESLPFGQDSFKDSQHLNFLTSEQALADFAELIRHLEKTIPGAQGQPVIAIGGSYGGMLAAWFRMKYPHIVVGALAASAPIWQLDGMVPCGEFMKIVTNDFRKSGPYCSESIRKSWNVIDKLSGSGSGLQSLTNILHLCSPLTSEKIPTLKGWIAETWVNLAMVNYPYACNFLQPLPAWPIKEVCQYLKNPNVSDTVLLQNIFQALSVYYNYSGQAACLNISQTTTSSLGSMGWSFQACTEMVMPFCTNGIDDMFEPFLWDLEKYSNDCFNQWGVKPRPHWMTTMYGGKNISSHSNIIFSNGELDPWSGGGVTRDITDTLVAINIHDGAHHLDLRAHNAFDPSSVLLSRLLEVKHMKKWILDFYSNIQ

O=C(O)c1cccc(-c2ccc(-c3cn(C(=O)N4CCCCC4Cc4ccccc4)nn3)cc2)c1 (racemic)
inhibition [1]: 50% | inhibition [2]: < 50% | inhibition [3]: < 50% | inhibition [4]: < 50%

O=C(N1CCCCC1c1ccccc1)n1cc(-c2ccc(-c3cccc(CO)c3)cc2)nn1 (racemic)
inhibition [1]: 0% | inhibition [2]: < 50% | inhibition [3]: < 50% | inhibition [4]: < 50%

O=C(c1cccc(-c2ccc(-c3cn(C(=O)N4CCCCC4c4ccccc4)nn3)cc2)c1)N1CCCCC1 (racemic)
inhibition [1]: 0% | inhibition [2]: < 50% | inhibition [3]: < 50% | inhibition [4]: < 50%
